Only some compounds are listed: those with a hit (about 8.8% of all), similar ones and a draw of the others.
RORA act: RORA (human) activation; P35398; hit rate 1.5% among 65,000; activation, % at 10 µM; AID 560; CHO-K1 Gal4-RORA LBD luciferase reporter, luminescence; percent increase over mock-subtracted basal signal;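 active = activation above the mean of all tested compounds plus 3 SD, cut at about 49% in these data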;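 also: 0% = DMSO-treated RORA cells and 100% = added signal equal to DMSO minus mock-transfected cells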
S1P1 ag-PAM: activates or potentiates agonism at human S1P1 receptor. AID 449. P21453. S1P1 CRE-bla cells, forskolin, beta-lactamase FRET, potentiator mode; S1P1 agonist co-added at EC20, 2 nM; 100% = saturating reference agonist, 0% = basal. hit rate 0.57% among 56,000. activation, % at 9.5 µM;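 active = activation above a cutoff set at the mean activation of all tested compounds plus 3 SD, cut at about 54% in these data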;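 also: forskolin at 4 µM as EC80 and the EC20 agonist is SEW2871; 100% = SEW2871 at its EC100 plus forskolin at EC80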
M1 ag: agonists of M1 muscarinic receptor. CHO-M1 cells, Fluo-4 calcium fluorescence, agonist mode; hits give high values. B-score at 10 µM. hit rate 3% among 64,000. AID 626;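 active = fluorescence rise, raw or as B-score row- and column-corrected plate score, outside the 99.7% band of its plate's samples, either direction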
S1P3 agonist: activates the human S1P3 receptor | activation, % at 4.5 µM | S1P3 NFAT-BLA reporter cells, agonism, FRET ratio; relative to 1 µM S1P, basal subtracted | Q99500 | hit rate 0.1% among 60,000;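 active = activation above the screen-wide mean plus 3 SD, cut at about 4.5% in these data, passing the limit was not always enough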
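material = human S1P3 NFAT-BLA reporter CHO cells | schedule = 4 h compound at 37 °C, 2 h substrate at RT | measured by = fluorescent BLA substrate, ex 405 nm, em 460/535 nm ratio | controls = 1 µM S1P reference | replication = primary once, confirmation triplicate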
M1 antag: blocks the rat M1 muscarinic receptor response to acetylcholine. CHO-M1 cells, Fluo-4 calcium, ACh EC80 antagonist mode; hits give low values. P08482. B-score at 10 µM. hit rate 3.4% among 64,000. AID 628;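 active = calcium fluorescence response, raw or row-and-column corrected B-score, differing from the plate sample mean either way at a set confidence level, mostly lower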
SF1 activator: SF-1 (human) activation; hit rate 1.9% among 65,000; activation, % at 10 µM; Q13285; CHO-K1 Gal4-SF-1 LBD luciferase reporter; % increase over DMSO SF-1-specific signal;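 active = activation above the mean activation of all tested compounds plus 3 SD, cut at about 50% in these data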
Target sequence (Q13285 whole entry, looked up, the tested form may be a part): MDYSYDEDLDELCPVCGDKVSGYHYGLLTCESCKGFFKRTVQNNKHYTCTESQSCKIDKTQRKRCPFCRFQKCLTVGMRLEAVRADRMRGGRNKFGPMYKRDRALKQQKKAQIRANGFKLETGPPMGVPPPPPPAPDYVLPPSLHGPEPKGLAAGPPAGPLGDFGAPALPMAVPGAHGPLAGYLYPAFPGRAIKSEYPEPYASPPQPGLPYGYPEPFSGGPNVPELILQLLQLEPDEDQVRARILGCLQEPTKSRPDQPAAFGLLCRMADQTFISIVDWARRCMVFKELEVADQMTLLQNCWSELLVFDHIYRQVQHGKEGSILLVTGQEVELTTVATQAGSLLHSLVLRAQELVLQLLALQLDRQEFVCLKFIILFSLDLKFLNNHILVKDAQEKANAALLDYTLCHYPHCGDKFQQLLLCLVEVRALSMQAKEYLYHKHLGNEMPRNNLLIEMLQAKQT
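Test system: CHO-K1 cells with Gal4–hSF-1 LBD chimera plus Gal4-driven luciferase; Input: 4,000 cells/well; Compound: 10 µM only; Times: 20 h compound treatment, 37 °C; Measured by: steady-glow luciferase luminescence, read after 15 min reagent incubation; Measure: percent activation versus DMSO; Control set: DMSO and mock-transfected background; Replicates: one test per compound.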
Numbers without * were called inactive; . = no result given.

SMILES	RORA act	S1P1 ag-PAM	M1 ag	S1P3 agonist	M1 antag	SF1 activator
CCOc1cc(CNCC2CCCO2)cc(Br)c1OCC(N)=O (stereo not given)	-3	-20	0.37	-1	-0.5	-3
COCCn1c(CNc2ccc(F)cc2)nnc1SCC(=O)Nc1ccc(OC)cc1OC	18	.	0.39	.	-0.083	2
CCOC(=O)CSc1nc2cc3c(cc2cc1C#N)OCO3	48	4	-2.2	0	0.79	66*
COc1c(C)cccc1C(=O)Nc1ccc(N2CCN(S(C)(=O)=O)CC2)cc1	46	-8	0.16	0	0.04	107*
O=C(Nc1nncs1)c1c(F)c(F)c(F)c(F)c1F	-3	.	-0.58	0	1*	-8
CCOC(=O)N1CCC(NC(=O)c2ccc3c(c2)sc2nc(-c4ccc(OC)cc4)cn23)CC1	23	-9	.	0	.	39
CCC(C)(C)n1nnnc1CN(Cc1cccs1)Cc1cc2cc(OC)ccc2[nH]c1=O	14	-31	3.7*	0	-1	10
N#CC1=C(N)C(C#N)(C#N)C(c2ccc[nH]2)C2CCCC=C12 (stereo not given)	18	19	1.8	0	-0.065	2
Oc1[nH]c2ccccc2c1C=Nc1ccc2c(c1)OCCO2	28	8	-0.34	-1	0.15	33
O=C(Oc1ccc(-c2ccccc2)cc1)N1CCOCC1	61*	3	-0.6	-1	0.27	43
Cc1cc(F)ccc1S(=O)(=O)Nc1ccccc1C(=O)Nc1ccc2[nH]c(=O)[nH]c2c1	-13	.	0.2	.	0.041	-9
COC(=O)Cn1c(C)nc2c(sc3nc(C)cc(C)c32)c1=O	40	-12	-0.12	-1	-0.77	50*
CCCCOC(=O)C1=C(C)Nc2ncnn2C1c1cc(OC)c(OC)cc1OC (stereo not given)	4	-18	1.1	0	0.6	-8
COc1ccc(C2C3=C(CC(C)(C)CC3=O)Nc3c2c(=O)[nH]c2nc(C)nn32)cc1 (stereo not given)	-18	-6	-1.7	-1	-0.22	8
c1coc(-c2nc(-c3ccncc3)no2)c1	48	.	0	0	1.2	50*
COc1ccccc1N1CCN(C(=O)C(F)F)CC1	6	3	-1.1	-1	0.5	-4
CCC(=O)N1CCc2cc(OC)c(OC)cc2C1COc1ccc(C(=O)OC)cc1 (stereo not given)	2	.	0.48	.	-0.006	24
CC1=C(C(=O)Nc2cccc(C)n2)C(c2ccc3c(c2)OCO3)C2=C(CC(c3ccco3)CC2=O)N1 (stereo not given)	-7	-34	-1.1	0	0.75	-13
CC1CCN(C(=O)C2CCN(C(=O)c3cc4sccc4n3Cc3ccc(F)cc3)CC2)CC1	6	3	1.2	0	-1.1	4
N#Cc1cc(-c2ccccc2)nn1-c1ccccc1	-6	-15	0.23	-1	-0.19	13
Nc1c(Br)cc2oc(-c3ccccc3)nc2c1Br	52*	7	-0.14	-3	0.72	76*
N#CC(C(=O)NC1CCCCC1)c1nc2ccccc2nc1N1CCCCC1 (stereo not given)	-10	1	49*	-1	-1	-3
CCc1nc2oc3ccccc3c(=O)c2c(=O)n1-c1ccccc1	44	-5	-0.19	-1	0.034	71*
COc1ccccc1NC(=O)C(C)NS(=O)(=O)c1ccccc1 (stereo not given)	-10	2	-0.37	-1	.	4
CCCN1C=CC(=C2C(=O)c3ccccc3C2=O)C=C1	-91	7	-0.43	-2	0.06	-93
SMILES	RORA act	S1P1 ag-PAM	M1 ag	S1P3 agonist	M1 antag	SF1 activator
COc1ccccc1NC(=O)N(Cc1cc2cc(OC)c(OC)cc2[nH]c1=O)CC1CCCO1 (stereo not given)	-18	-22	1.4	0	-0.52	-13
Cn1c(=O)n(Cc2ccc(Cl)cc2)c(=O)c2c1nc1n2CCN1Cc1ccco1	14	-10	-2.3*	0	-1.1	2
Cc1ccc(CN(C)CCc2ccccn2)cc1	4	5	-0.18	0	-1.2	2
CCC1Oc2nc(SC)nnc2-c2ccccc2N1C(=O)c1ccccc1 (stereo not given)	54*	13	1.2	1	0.31	50*
O=C(COC(=O)CCc1c[nH]c(=O)[nH]1)Nc1ccccc1	-16	-9	-0.061	0	0.056	14
COc1ccc(C(=O)Nc2nc3cc(OC)c(OC)cc3c(=O)[nH]2)cc1	-8	10	-0.13	-2	10*	-1
Cc1cc(NC(=O)COC(=O)C(Nc2ccc(C(F)(F)F)cc2Cl)C(C)C)no1 (stereo not given)	-3	12	-0.075	-2	-0.49	4
O=c1oc2ccccc2n1CCCCCn1c(=O)oc2ccccc21	3	16	0.34	0	0.19	-7
CCN1C(=S)SC(=O)C1=C1C=C(C)N(CCOC)C(C)=C1	24	.	44*	.	-0.7	-6
Cn1c(=O)oc2cc(S(=O)(=O)N3CCCC(C(=O)N4CC=C(c5ccccc5)CC4)C3)ccc21 (stereo not given)	-20	63	3.4*	-1	-1.9	-7
Cc1oc2c(CN3CCCC3)c(O)ccc2c(=O)c1-c1ccccc1	4	-6	3.2*	0	-0.0037	13
COc1ccccc1-n1c(CNc2c(C)cccc2C)nnc1SCC(=O)N1CCOCC1	-4	-2	-0.23	0	0.3	-7
Cc1ccc(CNc2ccc3c(c2)ncn3C)cc1	63*	-21	.	-1	.	57*
O=C(c1ccco1)N1CCN(c2ncnc3scc(-c4cccs4)c23)CC1	3	5	1.9*	0	-0.41	7
O=C1CCCCCN1Cc1nnc(SCc2nc3ccccc3s2)n1-c1ccccn1	61*	.	0.0047	.	-0.13	79*
CCSC1(SCC)N=C(N)C2(C#N)C(c3ccccc3)NC(C)=C(C)C12C#N (stereo not given)	-3	-12	0.25	-1	0.7	-12
CCN1CCN(CCNC(=O)C2CCCN(Cc3nc(-c4cccc(Cl)c4)oc3C)C2)CC1 (stereo not given)	26	7	0.76	-1	0.38	4
CCOC(=O)N1CCN(C(=O)c2cc(Cl)c(Cl)cc2C(=O)O)CC1	-12	.	4.6*	.	1.3	2
CN(C)S(=O)(=O)c1ccc2nc(NC(=O)c3cccnc3)sc2c1	33	.	-0.19	-1	-0.0061	62*
CCC1CCCCN1C(=O)CSc1nnc(-c2ccc(Cl)s2)o1 (stereo not given)	21	23	.	-1	.	9
Cc1cc2nc(C3CCN(CC4COc5ccccc5O4)CC3)[nH]c2cc1C (stereo not given)	-18	8	0.73	-1	-0.85	-2
Cc1ccc(S(=O)(=O)N(CC(=O)NCc2ccco2)Cc2ccccc2F)cc1	-25	15	-0.051	-1	0.88	0
COc1ccccc1C1C(C(=O)c2sc(C)nc2C)=C(O)C(=O)N1CCN1CCOCC1 (stereo not given)	-16	-8	-0.3	1	-0.68	2
Cc1ccc(S(=O)(=O)N2CCCN(S(=O)(=O)c3ccc(C)cc3)CC2)cc1	-6	.	0.48	0	-0.037	16
COc1ccccc1-n1cnnc1SC1CCOC1=O (stereo not given)	-9	-6	0.55	0	2.8*	12
